Data set [1] has as its target T1, Organic anion transporter 3 (Homo sapiens, UniProt Q8TCC7).
T1 sequence (Q8TCC7 whole entry): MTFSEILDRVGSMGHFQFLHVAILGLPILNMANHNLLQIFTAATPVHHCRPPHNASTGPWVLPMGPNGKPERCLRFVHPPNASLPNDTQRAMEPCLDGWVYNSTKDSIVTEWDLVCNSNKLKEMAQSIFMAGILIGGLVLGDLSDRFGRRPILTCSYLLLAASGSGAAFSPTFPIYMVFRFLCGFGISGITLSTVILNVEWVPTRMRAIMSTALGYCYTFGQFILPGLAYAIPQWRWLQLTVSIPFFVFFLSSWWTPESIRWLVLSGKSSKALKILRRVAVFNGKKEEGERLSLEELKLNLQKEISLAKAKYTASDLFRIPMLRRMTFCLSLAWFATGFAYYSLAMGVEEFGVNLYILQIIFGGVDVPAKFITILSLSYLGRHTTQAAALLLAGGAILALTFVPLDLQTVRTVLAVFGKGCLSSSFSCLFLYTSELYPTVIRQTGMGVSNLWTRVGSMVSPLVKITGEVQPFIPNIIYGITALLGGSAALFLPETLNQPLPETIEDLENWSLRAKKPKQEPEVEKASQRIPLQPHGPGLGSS
The data set is described as follows: Inhibition of OAT3 (unknown origin) expressed in HEK293 cells assessed as reduction in 6-CF uptake measured after 5 mins by fluorescence assay. It is filed as cell-based. The note with it: for inhibition (INH): human, hek293, 5 min. Put shortly: (§1)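 Uptake of 4 μM 6-CF measured over 5 min in stable OAT1- or OAT3-HEK293 cells, in pH 7.2 Hepes buffer at 37 °C with serial dilutions of compound. Lysate fluorescence (485/528 nm) normalized to protein, triplicate. IC50 obtained by nonlinear regression, reported as mean ± SEM.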

Another data set deals with T2, OAT1 (SLC22A6) (Homo sapiens, UniProt Q4U2R8).
T2 sequence (Q4U2R8 whole entry): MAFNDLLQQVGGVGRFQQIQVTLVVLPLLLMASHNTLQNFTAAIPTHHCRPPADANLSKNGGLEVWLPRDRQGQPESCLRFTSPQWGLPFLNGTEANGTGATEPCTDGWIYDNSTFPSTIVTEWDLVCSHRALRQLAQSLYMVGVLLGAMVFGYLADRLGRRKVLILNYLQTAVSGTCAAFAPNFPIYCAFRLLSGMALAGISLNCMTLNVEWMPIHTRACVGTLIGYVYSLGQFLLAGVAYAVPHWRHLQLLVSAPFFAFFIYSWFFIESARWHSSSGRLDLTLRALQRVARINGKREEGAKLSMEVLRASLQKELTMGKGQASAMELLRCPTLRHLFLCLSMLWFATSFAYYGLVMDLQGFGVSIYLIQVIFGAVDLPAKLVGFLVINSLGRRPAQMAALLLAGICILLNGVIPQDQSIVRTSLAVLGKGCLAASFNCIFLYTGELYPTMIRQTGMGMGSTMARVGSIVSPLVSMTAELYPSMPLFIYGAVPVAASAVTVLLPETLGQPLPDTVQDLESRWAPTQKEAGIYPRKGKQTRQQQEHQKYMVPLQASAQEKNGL
The experiment in a line: Inhibition of OAT1 (unknown origin) expressed in HEK293 cells assessed as reduction in 6-CF uptake at 50 uM measured after 5 mins by fluorescence assay relative to control. It is filed as cell-based. Particulars: HEK293 cells expressing OAT1, probe 6-CF. Put shortly:
(§2)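 Transfected HEK293 cells stably expressing OAT1 or OAT3, maintained under hygromycin B selection, were seeded on poly-D-lysine plates and grown 24 h. Cells preincubated 5 min at 37 °C in Hepes uptake buffer (pH 7.2), then exposed 5 min to 4 μM 6-CF with compound at 50 μM. Ice-cold stop, PBS wash, Triton lysis. Fluorescence read at 485/528 nm, normalized to BCA protein, in triplicate.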

The target in the next data set is T3, OAT3 (Homo sapiens, UniProt Q8TCC7).
T3 sequence (Q8TCC7 whole entry): T1 sequence (Q8TCC7 whole entry)
The experiment in a line: Inhibition of OAT3 (unknown origin) expressed in HEK293 cells assessed as reduction in 6-CF uptake at 50 uM measured after 5 mins by fluorescence assay relative to control. It is filed as cell-based. Particulars: HEK293 cells expressing OAT3, probe 6-CF. Put shortly:
as §2

The target of data set [2] is T4, Solute carrier family 22 member 6 (Homo sapiens, UniProt Q4U2R8).
T4 sequence (Q4U2R8 whole entry): T2 sequence (Q4U2R8 whole entry)
The data set is described as follows: Inhibition of OAT1 (unknown origin) expressed in HEK293 cells assessed as reduction in 6-CF uptake measured after 5 mins by fluorescence assay. The format is cell-based. Particulars: for inhibition (INH): human, hek293, 5 min. A digest of the protocol: as §1

Data set [3] deals with Rattus norvegicus. The data set is described as follows: In vivo inhibition of OAT1 and OAT3 in Wistar rat assesed as increase in furosemide AUC (0 to t) at 20 mg/kg, po administered via gavage pretreated for 5 mins followed by furosemide addition and measured within 30 mins by HPLC analysis. It is filed as functional. More on the design: scale not given: the % may be the effect or the level left. Put shortly:
(§3)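 Rats (5 per group) fasted 12 h, then pretreated by oral gavage with test agent in 40% PEG-400 or vehicle. After 5 min, furosemide 10 mg/kg in saline given by tail vein injection. Orbital sinus blood taken at 2–120 min. Plasma extracted with MeCN containing warfarin internal standard. Furosemide quantified by C18 HPLC with UV detection at 280 nm. AUC0−t calculated.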

The test system of data set [4] is Rattus norvegicus. The experiment in a line: In vivo inhibition of OAT1 and OAT3 in Wistar rat assesed as increase in furosemide AUC (0 to t) at 10 mg/kg, po administered via gavage pretreated for 5 mins followed by furosemide addition and measured within 30 mins by HPLC analysis. It is filed as functional. More on the design: scale not given: the % may be the effect or the level left. The note with it: in the assay text read “at 20 mg/kg” for “at 10 mg/kg”. A digest of the protocol: as §3

Data set [5] is described as follows: Toxicity in Wistar rat at 20 mg/kg, po administered via gavage. The format is organism-based. Particulars: in vivo. Put shortly:
(§4)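 Preliminary test in fasted rats: single oral gavage dose in 40% PEG-400, observed for toxic response.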

In data set [6] the test system is Rattus norvegicus. The data set is described as follows: In vivo inhibition of OAT1 and OAT3 in Wistar rat assesed as increase in furosemide AUC (0 to t) at 20 mg/kg, po administered via gavage pretreated for 5 mins followed by furosemide addition and measured within 10 mins by HPLC analysis. It is filed as functional. More on the design: scale not given: the % may be the effect or the level left. A digest of the protocol: as §3

For data set [7], the system named is Rattus norvegicus. The experiment in a line: In vivo inhibition of OAT1 and OAT3 in Wistar rat assesed as increase in furosemide AUC (0 to t) at 20 mg/kg, po administered via gavage pretreated for 5 mins followed by furosemide addition and measured within 90 mins by HPLC analysis. Also noted: scale not given: the % may be the effect or the level left. It is filed as functional. A digest of the protocol: as §3

The subject of data set [8] is Rattus norvegicus. The experiment in a line: In vivo inhibition of OAT1 and OAT3 in Wistar rat assesed as increase in furosemide AUC (0 to t) at 10 mg/kg, po administered via gavage pretreated for 5 mins followed by furosemide addition and measured within 90 mins by HPLC analysis. The format is functional. More on the design: scale not given: the % may be the effect or the level left. A digest of the protocol:
as §3

In data set [9] the test system is Rattus norvegicus. The data set is described as follows: In vivo inhibition of OAT1 and OAT3 in Wistar rat assesed as increase in furosemide AUC (0 to t) at 10 mg/kg, po administered via gavage pretreated for 5 mins followed by furosemide addition and measured within 10 mins by HPLC analysis. It is filed as functional. Also noted: scale not given: the % may be the effect or the level left. Particulars: in the assay text read “at 20 mg/kg” for “at 10 mg/kg”. A digest of the protocol:
as §3

The nature of data set [10]: Toxicity in Wistar rat at 10 mg/kg, po administered via gavage. The note with it: in vivo. It is filed as organism-based. A digest of the protocol: as §4

In the case of `C=Cc1c(C)c(O)cc2c1-c1ccc(O)c(C)c1CC2`, in data set [1], the IC50 – broadly, the point on the concentration scale where inhibition reaches its midpoint – amounted to 6.5 µM and the “inhibition (INH)” value was “Dose-dependent effect”. For the same compound, the inhibition (in general, the change of the read-out against control, counted positive when it falls) at 5 min, 50 µM on OAT1 (SLC22A6) is under 50%. The inhibition at 5 min, 50 µM at OAT3 was over 50%.
With `C=Cc1c(C(=O)O)ccc2c1CCc1c-2ccc(O)c1C`, the figures for the IC50 in data set [1] and in data set [2] were 1.1 µM and 18.3 µM, respectively. Also, the “inhibition (INH)” value in [1] is “Dose-dependent effect”. Also, the inhibition at 5 min, 50 µM on OAT1 (SLC22A6) and on OAT3 was over 50% throughout.
For `COc1cc(C(=O)c2ccc(O)c(OC)c2)ccc1O`, the IC50 in data set [1] was found to be 2.3 µM; in data set [2] it was 3.5 µM. Also, the “inhibition (INH)” value in [1] and in data set [2] was “Dose-dependent effect” in each case. The inhibition at 5 min, 50 µM on OAT1 (SLC22A6) and on OAT3 was over 50% throughout.
Regarding `C=Cc1cc(C(=O)O)cc2c1-c1ccc(O)c(C)c1CC2`, the IC50 came out at 1.1 µM in data set [1] and 4.4 µM in data set [2]. In addition, the “inhibition (INH)” value in data set [1] and in data set [2] was “Dose-dependent effect” throughout. Besides, the inhibition at 5 min, 50 µM on OAT1 (SLC22A6) and on OAT3 was over 50% in each case.
For `C=Cc1cc(C(=O)O)cc2c1CCc1c-2ccc(O)c1C`, in data set [1], the IC50 was 2.8 µM and the “inhibition (INH)” value is recorded as “Dose-dependent effect”. Besides, the inhibition at 5 min, 50 µM on OAT1 (SLC22A6) is under 50%. Besides, the inhibition at 5 min, 50 µM on OAT3 is over 50%.
With `C=Cc1cc2c(cc1C(=O)O)CCc1c-2ccc(O)c1C`, the Activity in the data set with Rattus norvegicus [3] is 62%; in the data set with Rattus norvegicus [4] it was 62%; in [5], “Non-Toxic”; in the data set with Rattus norvegicus [6], 70%; in the data set with Rattus norvegicus [7], 66%; with Rattus norvegicus [8], 66%. Further, the Activity in the data set with Rattus norvegicus [9] is 70%. Besides, the IC50 came to 1.3 µM in [1] and 8.4 µM in [2]. Also, the “inhibition (INH)” value in data set [1] and in data set [2] was “Dose-dependent effect” throughout. In addition, the inhibition at 5 min, 50 µM on OAT1 (SLC22A6) and at OAT3 was over 50% throughout.
As to `COC(C)c1cc(O)cc2c1-c1ccc(O)c(C)c1CC2` (racemic), the 50% inhibitory concentration (IC50) stood at 8.3 µM in data set [1] and 43.1 µM in data set [2]. Besides, the “inhibition (INH)” value in data set [1] is “Dose-dependent effect”. Further, the inhibition at 5 min, 50 µM at OAT1 (SLC22A6) and at OAT3 was over 50% throughout.
As for `C=Cc1cc(O)cc2c1-c1ccc(O)c(C)c1CC2` [EFFUSOL], the IC50 in [1] was found to be 22.7 µM; in data set [2], 23.3 µM. Also, the inhibition at 5 min, 50 µM at OAT1 (SLC22A6) and at OAT3 was over 50% throughout.
Take `CCCN(CCC)S(=O)(=O)c1ccc(C(=O)O)cc1` [PROBENECID]: in data set [10], the Activity entry was “Non-Toxic”.

Values taken from ChEMBL document CHEMBL4480457, “Dihydrophenanthrenes from Juncus effusus as Inhibitors of OAT1 and OAT3” (J Nat Prod, 2019).
